≈ marks a conversion by molar mass, not a printed value. Calls of active or inactive are those of the source. The calls are words filed in the database; no cut-off is given here.
Key:
Staphylococcus aureus [1] = test: Bacteriostatic activity against Staphylococcus aureus E19977 assessed as log reduction in cfu at 0.5 mg/liter upto 8 hrs by time-kill study; type: functional, organism-based
Staphylococcus aureus [2] = test: Bactericidal activity against Staphylococcus aureus E19977 assessed as log reduction in cfu at 9 mg/liter after 24 hrs by time-kill study; type: functional, organism-based
How it was run: (§1)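 In vitro kinetic model simulating antibiotic elimination without inoculum change. Exponential-phase E19977 was added at a final 10^6.3 CFU/ml. Starting drug concentration matched the human free peak, with the human half-life simulated. Samples were plated on 5% blood agar at 0, 2, 4, 6, 8, 12 and 24 h, with growth controls in each run. Results are shown as mean and range, n = 2.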

Staphylococcus aureus [3] = test: Bactericidal activity against Staphylococcus aureus E19977 assessed as log reduction in cfu at 2 mg/liter after 24 hrs by time-kill study; type: functional, organism-based; how it was run: as §1
Staphylococcus aureus [4] = test: Bactericidal activity against Staphylococcus aureus E19977 assessed as log reduction in cfu at 1.5 mg/liter after 24 hrs by time-kill study; type: functional, organism-based; how it was run: as §1
Staphylococcus aureus [5] = test: Bactericidal activity against Staphylococcus aureus E19977 assessed as log reduction in cfu at 20 mg/liter after 24 hrs by time-kill study; type: functional, organism-based; how it was run: as §1
Staphylococcus aureus [6] = test: Bactericidal activity against Staphylococcus aureus E19977 assessed as log reduction in cfu at 0.5 mg/liter after 24 hrs by time-kill study; type: functional, organism-based; how it was run: as §1
Staphylococcus aureus [7] = test: Antibacterial activity against Staphylococcus aureus E19977 infected in NMRI mouse assessed as log reduction in bacterial cfu in peritoneum at 1 mg/kg, sc administered 2 hrs after infection measured after 4 hrs; type: functional, organism-based; parameters: dose 1 mg/kg
How it was run: (§2)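 Female NMRI mice (25–30 g) were infected i.p. with 0.5 ml of 10^7.7 CFU/ml in 5% mucin. […] Pooled washes were split into total, extracellular and intracellular fractions by 300 × g spin, lysostaphin, HBSS washes and water lysis. Counts were compared with untreated mice.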

Staphylococcus aureus [8] = test: Antibacterial activity against Staphylococcus aureus E19977 infected in NMRI mouse assessed as log reduction in intracellular bacterial cfu in peritoneum at 1 mg/kg, sc administered 2 hrs after infection measured after 4 hrs; type: functional, organism-based; parameters: dose 1 mg/kg; how it was run: as §2
Staphylococcus aureus [9] = test: Antibacterial activity against Staphylococcus aureus E19977 infected in NMRI mouse assessed as log reduction in extracellular bacterial cfu in peritoneum at 1 mg/kg, sc administered 2 hrs after infection measured after 4 hrs; type: functional, organism-based; parameters: dose 1 mg/kg; how it was run: as §2
Staphylococcus aureus [10] = test: Antibacterial activity against Staphylococcus aureus E19977 by Etest; type: functional
[11] = Cmax in human at 1000 mg, po; type: ADME, organism-based; parameters: dose 1000 mg, route oral; settings: in vivo
Serum [12] = test: Protein binding in human serum at 1000 mg, po; type: ADME, organism-based; settings: in vivo
[13] = Half life in human at 1000 mg, po; type: ADME, organism-based; settings: in vivo
Staphylococcus aureus [14] = test: Bactericidal activity against Staphylococcus aureus E19977 assessed as log reduction in cfu at 2 mg/liter after 12 hrs by time-kill study; type: functional
How it was run: (§3)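 Clinical bacteremia isolate (penicillin-resistant, methicillin-susceptible). Exponential-phase bacteria were placed in an in vitro kinetic model that simulates drug elimination without changing the inoculum. The starting drug level matched the human free peak serum concentration after a single dose, with simulated human elimination half-life. Samples were taken at 0, 2, 4, 6, 8, 12 and 24 h, with growth controls in each run.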

Staphylococcus aureus [15] = test: Bactericidal activity against Staphylococcus aureus E19977 assessed as log reduction in cfu at 2 mg/liter upto 24 hrs by time-kill study; type: functional; how it was run: as §3
Staphylococcus aureus [16] = test: Bactericidal activity against Staphylococcus aureus E19977 assessed as log reduction in cfu at 1.5 mg/liter upto 24 hrs by time-kill study; type: functional; how it was run: as §3
Staphylococcus aureus [17] = test: Bactericidal activity against Staphylococcus aureus E19977 assessed as log reduction in cfu at 20 mg/liter upto 24 hrs by time-kill study; type: functional
How it was run: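 In vitro kinetic model: exponential-phase bacteria at a final 10^6.3 CFU/ml were exposed to a starting concentration set to the human free peak level. Elimination followed the simulated human half-life. Samples were taken at 0, 2, 4, 6, 8, 12 and 24 h and counted on 5% blood agar (detection limit 25 CFU/ml). Growth controls were included; n = 2.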

Staphylococcus aureus [18] = test: Antibacterial activity against Staphylococcus aureus E19977 infected in NMRI mouse assessed as log reduction in bacterial cfu in peritoneum at 200 mg/kg, sc administered 2 hrs after infection measured after 4 hrs; type: functional, organism-based; parameters: dose 200 mg/kg
How it was run: (§4)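 Dose–response in i.p.-infected NMRI mice (mucin adjuvant). Single doses of 200, 60, 30, 20 or 10 mg/kg were given 2 h after inoculation, with 4–16 mice per group. Peritoneal wash was sampled 4 h later and split by lysostaphin/centrifugation into total, extra- and intracellular counts, then expressed as Δlog10 CFU/ml against log dose. Vehicle controls were plotted as 0.3 mg/kg. Hill fit (variable slope); static dose interpolated.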

Staphylococcus aureus [19] = test: Antibacterial activity against Staphylococcus aureus E19977 infected in NMRI mouse assessed as log reduction in intracellular bacterial cfu in peritoneum at 200 mg/kg, sc administered 2 hrs after infection measured after 4 hrs; type: functional, organism-based; parameters: dose 200 mg/kg; how it was run: as §4
Staphylococcus aureus [20] = test: Antibacterial activity against Staphylococcus aureus E19977 infected in NMRI mouse assessed as log reduction in extracellular bacterial cfu in peritoneum at 200 mg/kg, sc administered 2 hrs after infection measured after 4 hrs; type: functional, organism-based; parameters: dose 200 mg/kg; how it was run: as §4
[21] = Cmax in human at 1000 mg, im; type: ADME, organism-based; parameters: dose 1000 mg, route […]; settings: in vivo
Serum [22] = test: Protein binding in human serum at 1000 mg, im; type: ADME, cell-free
[23] = Half life in human at 1000 mg, im; type: ADME, organism-based; settings: in vivo

## CC[C@H]1OC(=O)[C@H](C)[C@@H](O[C@H]2C[C@@](C)(OC)[C@@H](O)[C@H](C)O2)[C@H](C)[C@@H](O[C@@H]2O[C@H](C)C[C@H](N(C)C)[C@H]2O)[C@](C)(O)C[C@@H](C)CN(C)[C@H](C)[C@@H](O)[C@]1(C)O [AZITHROMYCIN]
Staphylococcus aureus [1]
  Activity: Active
Staphylococcus aureus [2]
  Activity: inactive
Staphylococcus aureus [3]
  Activity: inactive
Staphylococcus aureus [4]
  Activity: inactive
Staphylococcus aureus [5]
  Activity: inactive
Staphylococcus aureus [6]
  Activity: inactive
Staphylococcus aureus [7]
  Activity: inactive
Staphylococcus aureus [8]
  Activity: inactive
Staphylococcus aureus [9]
  Activity: inactive
Staphylococcus aureus [10]
  MIC: 0.5 µg/mL (≈ 0.668 µM)
[11]
  Cmax: 1000 ng/mL
Serum [12]
  Activity: 50%
[13]
  half-life: 10 h

## CO/N=C(\C(=O)N[C@@H]1C(=O)N2C(C(=O)O)=C(COC(N)=O)CS[C@H]12)c1ccco1 [CEFUROXIME]
Staphylococcus aureus [14]
  FC: 2
Staphylococcus aureus [15]
  FC: 2
Staphylococcus aureus [16]
  FC: 2
Staphylococcus aureus [17]
  FC: >2
Staphylococcus aureus [2]
  Activity: inactive
Staphylococcus aureus [3]
  Activity: inactive
Staphylococcus aureus [4]
  Activity: inactive
Staphylococcus aureus [5]
  Activity: inactive
Staphylococcus aureus [6]
  Activity: inactive
Staphylococcus aureus [18]
  Activity: Active
Staphylococcus aureus [19]
  Activity: inactive
Staphylococcus aureus [20]
  Activity: Active
Staphylococcus aureus [10]
  MIC: 2 µg/mL (≈ 4.71 µM)
[21]
  Cmax: 26000 ng/mL
Serum [22]
  Activity: 30%
[23]
  half-life: 1.5 h
